E-selectin induc: E-selectin induction on HUVECs; P16581; HUVEC E-selectin immunofluorescence imaging; normalized: neutral wells 0, TNF-alpha wells 100; activation, % at 7.58 µM; hit rate 0.37% among 260,000; AID 686992;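 active = mean E-selectin-positive cell signal at least 10% of the positive control, reached in at least 60% of replicates, without over 20% cell loss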
Target sequence (P16581 whole entry, looked up): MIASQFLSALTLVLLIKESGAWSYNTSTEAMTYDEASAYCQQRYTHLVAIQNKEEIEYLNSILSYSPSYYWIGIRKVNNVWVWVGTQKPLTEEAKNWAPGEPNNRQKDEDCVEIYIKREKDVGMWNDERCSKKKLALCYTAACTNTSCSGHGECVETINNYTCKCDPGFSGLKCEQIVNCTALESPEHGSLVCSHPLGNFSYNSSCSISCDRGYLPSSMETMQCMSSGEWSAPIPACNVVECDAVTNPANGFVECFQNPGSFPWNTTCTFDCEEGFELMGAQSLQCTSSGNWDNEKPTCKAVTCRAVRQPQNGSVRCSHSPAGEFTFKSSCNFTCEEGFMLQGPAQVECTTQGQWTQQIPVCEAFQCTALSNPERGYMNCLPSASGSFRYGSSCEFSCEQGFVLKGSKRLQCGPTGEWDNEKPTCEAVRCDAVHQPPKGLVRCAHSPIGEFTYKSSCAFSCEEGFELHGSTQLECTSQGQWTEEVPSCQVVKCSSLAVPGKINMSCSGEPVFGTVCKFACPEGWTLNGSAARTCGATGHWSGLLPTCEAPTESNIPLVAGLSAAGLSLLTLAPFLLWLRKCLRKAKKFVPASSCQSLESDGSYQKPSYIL
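System: HUVEC, human umbilical vein endothelial cells; quantity: 3,000 cells/well; buffer or medium: EGM-2 medium, gelatin-coated wells; dosing: single-point compound dose; detection: immunofluorescence imaging; evaluation: % PE-positive cells; benchmarks: TNF-alpha, DMSO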
Active calls of the source: *. The sample as a whole holds a higher share of hits than the screen did.

SMILES	E-selectin induc
CCc1c(O)nc(SCC(=O)Nc2nc3ccccc3s2)n(-c2ccccc2)c1=O	0
O=C(C1CCOCC1)N1CC[C@@H]2[C@H]1c1cc(Br)ccc1N[C@@H]2CO	0
CCCNC(=O)N1C[C@H]2[C@@H](c3ccccc31)[C@@H](CO)N2Cc1ccc2c(c1)OCO2	0
C[C@H]1CN([C@@H](C)CO)C(=O)c2cccc(NC(=O)Nc3ccc(F)cc3)c2O[C@@H]1CN(C)Cc1ccncc1	-10
C[C@H](CO)N1C[C@H](C)[C@@H](CN(C)Cc2ccc3c(c2)OCO3)Oc2ccc(NC(=O)Cn3cnnn3)cc2C1=O	-9
C[C@@H]1CN([C@H](C)CO)C(=O)Cc2cc(NC(=O)c3ccncc3)ccc2O[C@H]1CN(C)Cc1ccccc1	0
CCOC(=O)C1(Cc2ccccc2C)CCCN(C(=O)c2cc(CC)nn2C)C1 (configuration not stated)	4
CCc1ccc(NC(=O)C(C)OC(=O)c2ccc(N3CCCC3)c([N+](=O)[O-])c2)cc1 (configuration not stated)	26*
COc1ccc(S(=O)(=O)Nc2cccc3c2O[C@H](CN(C)S(C)(=O)=O)[C@H](C)CN([C@H](C)CO)C3=O)cc1	-3
COc1ccc(CCNC(=O)CCS(=O)(=O)c2ccc3c(c2)NC(=O)CS3)cc1OC	0
CO[C@@H]1CN(C)C(=O)c2cc(NC(=O)Nc3cccc(F)c3)ccc2OC[C@@H](C)N(C(=O)Nc2c(C)noc2C)C[C@H]1C	0
Cc1cc2cc(CNC(=O)Nc3ccc(Cl)c(Cl)c3)ccc2n1C	142*
Cc1noc(C)c1S(=O)(=O)Nc1cccc2c1O[C@H](CN(C)S(=O)(=O)c1ccccc1)[C@H](C)CN([C@H](C)CO)C2=O	0
CNC(=O)Nc1ccc2nc(C)oc2c1	0
C1CCCCCC(=NNc2nn[nH]n2)CCCCC1	67*
CCn1c(=O)c2cc(C(=O)NCC(OC)OC)sc2c2ccccc21	66*
N#Cc1cccnc1N1CCC(C(N)=O)CC1	70*
COc1ccc(C(=O)c2sc(Nc3ccccc3)nc2N)cc1	0
C[C@@H]1CN([C@H](C)CO)C(=O)CCCn2nncc2CO[C@H]1CN(C)C(=O)Nc1ccccc1F	1
CC(C)NC(=O)Nc1ccc2c(c1)C(=O)N([C@H](C)CO)C[C@H](C)[C@H](CN(C)C(=O)Nc1cccc3ccccc13)OCCCC[C@H](C)O2	0
Cc1noc(C)c1S(=O)(=O)Nc1ccc2c(c1)CC(=O)N([C@@H](C)CO)C[C@@H](C)[C@@H](CN(C)C(=O)Nc1cccc3ccccc13)O2	-8
C[C@H]1CN([C@@H](C)CO)C(=O)c2cc(NS(=O)(=O)c3cn(C)cn3)ccc2O[C@H]1CN(C)Cc1ccncc1	-5
C[C@H]1CN([C@@H](C)CO)C(=O)c2cc(NS(=O)(=O)c3cn(C)cn3)ccc2O[C@@H]1CN(C)Cc1ccncc1	49*
COc1cccc(CNC(=O)C[C@@H]2C=C[C@H](NS(=O)(=O)c3ccccc3OC)[C@H](CO)O2)c1	1
Cc1ccc(S(=O)(=O)N(C)C)cc1NC(=S)NC12CC3CC(CC(C3)C1)C2	0
SMILES	E-selectin induc
C[C@@H]1CCCCO[C@H](CN(C)CC2CC2)[C@H](C)CN([C@@H](C)CO)C(=O)c2cc(NC(=O)Nc3ccc4c(c3)OCO4)ccc2O1	0
CNC[C@@H]1Oc2ccc(N(C)C)cc2C(=O)N([C@@H](C)CO)C[C@H]1C	-1
C[C@H](CO)N1C[C@H](C)[C@H](CN(C)S(C)(=O)=O)Oc2ccc(NC(=O)C3CCCCC3)cc2CC1=O	-6
CCOC(=O)C1=C(C)NC(C)=C(C(=O)OCC)C1C(=O)OCC(=O)NC(C)c1ccccc1 (configuration not stated)	0
COc1ccc(Nc2n[nH]c(N)c2C(N)=O)cc1	28*
O=[N+]([O-])c1ccc(/C=N/N=C/c2ccc([N+](=O)[O-])o2)o1	-1
CN1CCCN(c2cc(-c3ccc4ccccc4c3)nc3ccnn23)CC1	150*
CCC(=O)N1CC2(C1)CN(Cc1cccc(OC)c1)[C@@H](CO)c1[nH]c3cc(OC)ccc3c12	0
O=C(Cc1ccccn1)NCC[C@H]1CC[C@H](NC(=O)Nc2ccccc2)[C@@H](CO)O1	0
O=C(c1ccco1)N1CCN(C(=O)c2ccc(CS(=O)c3ccc(Br)cc3)o2)CC1 (configuration not stated)	0
O=C(C[C@H]1CC[C@H]2[C@@H](COC[C@H](O)CN2S(=O)(=O)c2ccccc2)O1)N1CCOCC1	0
C[C@H](CO)N1C[C@H](C)[C@H](CN(C)S(=O)(=O)c2ccc(Cl)cc2)Oc2ccc(NS(=O)(=O)c3ccc(F)cc3)cc2CC1=O	92*
CS(=O)(=O)NNC(=O)c1csc(Cc2c(Cl)sc3ccc(Cl)cc23)n1	63*
Cc1noc(C)c1NC(=O)N(C)C[C@@H]1Oc2ccc(NC(=O)Nc3cccc4ccccc34)cc2C(=O)N([C@H](C)CO)C[C@@H]1C	0
Cc1noc(C)c1NC(=O)Nc1ccc2c(c1)CC(=O)N([C@H](C)CO)C[C@@H](C)[C@@H](CN(C)C(=O)Nc1ccc(F)cc1)O2	1
NNC(=O)c1csc(COc2cc(Cl)cc(Cl)c2)n1	2
Cc1onc(-c2ccccc2Cl)c1C(=O)NCc1ccc2c(c1)cc(C)n2C	1
CC(OC(=O)c1ccc(NC(=O)CC#N)cc1)C(=O)Nc1ccc2c(c1)OCCO2 (configuration not stated)	-2
Cc1nc(-c2nc(C(=O)NNS(C)(=O)=O)cs2)cs1	0
C[C@H]1CN([C@@H](C)CO)C(=O)c2cc(NC(=O)Nc3ccc(C(F)(F)F)cc3)ccc2O[C@@H]1CN(C)S(=O)(=O)c1ccccc1	133*
O=C1/C(=C/c2cccs2)SC(=S)N1c1cccc(O)c1	52*
COCC(=O)Nc1ccc2c(c1)OC[C@@H](C)N(Cc1cccnc1)C[C@@H](C)[C@H](OC)CN(C)C2=O	0
C[C@H]1CN([C@@H](C)CO)C(=O)Cc2cc(NC(=O)CCCCCC(=O)Nc3ccccc3N)ccc2O[C@@H]1CN(C)C(=O)Nc1ccc2c(c1)OCO2	6
CN1C(=O)c2cc(NC(=O)c3ccc(C(F)(F)F)cc3)ccc2OC[C@H]2O[C@@H](CC(=O)O)CC[C@H]21	0
CC(C)(C)[S@](=O)N1Cc2cc(C(=O)NCc3ccncc3)nc(-c3cccc(-c4cccc(C#N)c4)c3)c2[C@@H]1CCO	0
SMILES	E-selectin induc
O=C(CCN1C(=O)/C(=C/c2cccs2)SC1=S)Nc1ccccc1O	30*
C[C@H]1CN([C@@H](C)CO)C(=O)c2ccccc2-c2ccccc2CO[C@@H]1CN(C)C(=O)CCC(F)(F)F	0
CN(C)c1ccc(/C=N/N2C(=O)c3ccccc3C2=O)cc1	-1
CO[C@H]1CN(C)C(=O)c2ccc(NC(=O)C3CC3)cc2OC[C@H](C)N(Cc2cccnc2)C[C@@H]1C	0
COc1ccc(CNC(=O)c2cc3c(c(-c4cccc(-c5ccc(C#N)cc5)c4)n2)[C@@H](CCO)N([S@](=O)C(C)(C)C)C3)cc1	3
Fc1ccc(NC(=S)Nc2cc(-c3ccccc3)[nH]n2)cc1Cl	30*
C[C@H]1CN([C@@H](C)CO)C(=O)c2cc(NC(=O)CCN3CCOCC3)ccc2O[C@@H]1CN(C)S(=O)(=O)c1cccs1	-12
C[C@@H]1CN([C@H](C)CO)C(=O)c2cc(C#C[C@@H](C)O)cnc2O[C@@H]1CN(C)C(=O)Nc1ccc(C(F)(F)F)cc1	-1
CCOC(=O)NC(=O)/C(C#N)=C/c1ccc(N(C)C)cc1	1
CCCCc1c(C)nc2ccc(Br)cc2c1SC(N)N	6
CN(C)c1ccc2c(c1)[C@H]1C[C@H](CC(=O)NCc3ccc(Oc4ccccc4)cc3)O[C@@H](CO)[C@H]1O2	0
COCC(=O)N(C)C[C@@H]1Oc2cc(C#CC(C)(C)O)ccc2S(=O)(=O)N([C@@H](C)CO)C[C@@H]1C	0

Compound activity (PubChem BioAssay)
